The record followed here is ChEMBL document CHEMBL1129541, “Synthesis and DNA interactions of benzimidazole dications which have activity against opportunistic infections” (J Med Chem, 1996).

Assay [1] concerns Nucleic Acid. The assay can be described thus: Thermal melting temperature determined for poly(dA).poly(dT) at a concentration of 5*10e-5) M base pairs at a ratio of 0.6 compound per base pair. The format is nucleic-acid assay. The essentials:
(§1)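 Polymers at 5×10^-5 M base pairs in MES buffer (0.01 M MES, 1×10^-3 M EDTA, pH 6.2) with 0.1 M NaCl. Compound at 0.6 per base pair. Samples are in 1 cm reduced-volume quartz cells. UV absorbance melting curves are recorded, with temperature followed by a thermistor in a reference cuvette.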

The test system of assay [2] is Nucleic Acid. The assay can be described thus: Thermal melting temperature for (dCGCGAATTCGCG)2 at a concentration of 3*10e-6 M base pairs at a ratio of one compound per oligomer duplex.
Assay [3] relates to Nucleic Acid. Briefly: Binding constant for the sequence d(CGGAATTCGCG)2. The arrangement: unit not given here.
Assay [4] deals with Nucleic Acid. The assay can be described thus: Thermal melting temperature determined for (dG-C)4 at a concentration of 3*10e-6 M base pairs at a ratio of 0.6 compound per base pair. In kind it is nucleic-acid assay. An outline of the steps:
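d(G-C)4 at 3×10^-6 M in duplex, in MES buffer (0.01 M MES, 1×10^-3 M EDTA, pH 6.2) with 0.1 M NaCl. Compound at 0.6 per base pair. The UV absorbance melting curve is recorded in 1 cm quartz cells, with temperature monitored by a thermistor in a reference cuvette.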

Assay [5] relates to Nucleic Acid. Briefly: Thermal melting temperature for poly(A).poly(U) at a concentration of 5*10e-5) M base pairs at a ratio of 0.6 compound per base pair. In kind it is nucleic-acid assay. The essentials:
as §1

SMILES strings stand for the structures.

`c1cc2[nH]c(CCCCc3nc4cc(C5=NCCN5)ccc4[nH]3)nc2cc1C1=NCCN1`: the ΔTm in the assay with Nucleic Acid [1] is 25.5; in the assay with Nucleic Acid [2], 7.1; in the assay on Nucleic Acid [4], 0.5; in the assay on Nucleic Acid [5] it was -1.5. This compound came in with a K in the assay on Nucleic Acid [3] of 5.2e+06.

Consider `N=C(N)c1ccc2nc(Cc3nc4ccc(C(=N)N)cc4[nH]3)[nH]c2c1`, for which the ΔTm is 4.9 in the assay with Nucleic Acid [1], 2.8 with Nucleic Acid [2], 0 with Nucleic Acid [4] and -0.8 in the assay with Nucleic Acid [5]. The same compound returned a K in the assay on Nucleic Acid [3] of 930000.

For the compound `N=C(N)c1ccc(OCCCCCOc2ccc(C(=N)N)cc2)cc1`, the ΔTm in the assay with Nucleic Acid [1] is 12.8; in the assay with Nucleic Acid [2] it was 4.8; with Nucleic Acid [4], 0; in the assay on Nucleic Acid [5], 0. The K with Nucleic Acid [3] turned out to be 2.3e+06.

Regarding `N=C(N)c1ccc2[nH]c(CCCCc3nc4cc(C(=N)N)ccc4[nH]3)nc2c1`, the ΔTm in the assay on Nucleic Acid [1] is 24.4; in the assay with Nucleic Acid [2], 10; with Nucleic Acid [4], 0.5; in the assay on Nucleic Acid [5] it was -0.6. The same compound gave a K in the assay with Nucleic Acid [3] of 1.3e+07.

As for `N=C(N)c1ccc2[nH]c(CCc3nc4cc(C(=N)N)ccc4[nH]3)nc2c1`, the ΔTm with Nucleic Acid [1] is greater than 26; in the assay with Nucleic Acid [2], 15.9; with Nucleic Acid [4], 0.75; in the assay with Nucleic Acid [5], -1.1. The K in the assay on Nucleic Acid [3] was 7.6e+07.

With `N=C(N)c1ccc(-c2cc3ccc(C(=N)N)cc3[nH]2)cc1`, the ΔTm in the assay on Nucleic Acid [1] is greater than 26; in the assay with Nucleic Acid [2] it was 22.2; with Nucleic Acid [4] it was 2.5; with Nucleic Acid [5], 3.9. In the assay on Nucleic Acid [3], this compound had a K of 4.5e+08.

Consider `c1cc2[nH]c(-c3ccc4[nH]c(CCCCc5nc6cc(-c7nc8cc(C9=NCCN9)ccc8[nH]7)ccc6[nH]5)nc4c3)nc2cc1C1=NCCN1`, for which the ΔTm is greater than 26 with Nucleic Acid [1], 20.8 with Nucleic Acid [2], 0 in the assay with Nucleic Acid [4] and 0 in the assay with Nucleic Acid [5]. The compound further gave a K with Nucleic Acid [3] of 3.1e+08.

As for `N=C(N)c1ccc2[nH]c(/C=C/c3nc4cc(C(=N)N)ccc4[nH]3)nc2c1`, the ΔTm was greater than 26 in the assay with Nucleic Acid [1], 22.8 in the assay with Nucleic Acid [2], -1.5 with Nucleic Acid [4] and 0 with Nucleic Acid [5]. In addition, in the assay with Nucleic Acid [3], the K stood at 5.3e+08.

`c1cc2[nH]c(CCc3nc4cc(C5=NCCN5)ccc4[nH]3)nc2cc1C1=NCCN1`: the ΔTm in the assay on Nucleic Acid [1] was greater than 26; with Nucleic Acid [2], 16.4; with Nucleic Acid [4] it was 0.7; with Nucleic Acid [5], 0.9. Moreover, in the assay on Nucleic Acid [3], the K was determined as 8.8e+07.

Regarding `N=C(N)c1ccc2[nH]c(-c3ccc4[nH]c(CCCCc5nc6cc(-c7nc8cc(C(=N)N)ccc8[nH]7)ccc6[nH]5)nc4c3)nc2c1`, the ΔTm with Nucleic Acid [1] was greater than 26; with Nucleic Acid [2], 22.2; in the assay with Nucleic Acid [4] it was 0; in the assay on Nucleic Acid [5], 0. The K in the assay on Nucleic Acid [3] turned out to be 4.5e+08.

Take `c1cc2[nH]c(Cc3nc4cc(C5=NCCN5)ccc4[nH]3)nc2cc1C1=NCCN1`: the ΔTm with Nucleic Acid [1] is 5.7; with Nucleic Acid [2], 2.8; in the assay with Nucleic Acid [4], 0; with Nucleic Acid [5], -0.6. In addition, the K in the assay on Nucleic Acid [3] was 930000.

In the case of `c1cc2[nH]c(-c3ccc4[nH]c(CCc5nc6cc(-c7nc8cc(C9=NCCN9)ccc8[nH]7)ccc6[nH]5)nc4c3)nc2cc1C1=NCCN1`, the ΔTm in the assay on Nucleic Acid [1] was greater than 26; with Nucleic Acid [2], 28.5; in the assay on Nucleic Acid [4] it was 0; in the assay on Nucleic Acid [5], 0. The compound also showed a K in the assay on Nucleic Acid [3] of 2e+09.
